Converted amounts (≈) assume the structure as drawn. The source made the active and inactive calls. No cut-off for these calls is given here.

The subject of assay [1] is Radical scavenging activity. Kind of assay: Antioxidant activity assessed as DPPH free radical scavenging activity after 20 mins by UV-visible spectrophotometric analysis. Format: functional. The procedure, abridged:
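Kept in the dark at room temperature for 20 min, then absorbance read at 517 nm against DPPH blank, DMSO baseline. % scavenging = [(Ac−At)/Ac]×100; IC50 (µg/mL) from concentration plot; mean ± SEM, n=3, 8 replica each.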

Assay [2] has as its system Aspergillus flavus. Briefly: Antifungal activity against Aspergillus flavus ATCC 11495 after 24 hrs by microdilution technique. The assay is classed as functional.
Assay [3] relates to Aspergillus flavus. Briefly: Antifungal activity against Aspergillus flavus ATCC 11495 at 10 mg/disc after 48 hrs by disc-diffusion method. Format: functional. The gist of the method: (§1)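 Disc diffusion per Bauer method under NCCLS conditions on nutrient agar/Mueller-Hinton agar. Compound dissolved in sterile DMSO at 10 mg/mL, filtered 0.2 µm, stored frozen at -15 °C; 10 mg/disc in DMSO applied. DMSO control. Inhibition zone diameter measured in mm after 48 h incubation at 28 °C.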

The subject of assay [4] is Candida albicans. Briefly: Antifungal activity against Candida albicans ATCC 26555 after 24 hrs by microdilution technique. The assay is classed as functional. The procedure, abridged: (§2)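 MIC by agar microdilution on Mueller-Hinton agar per NCCLS 1997. Bacteria subcultured overnight at 37 °C on MHA, Candida on SDA at 35 °C for 24-48 h, each passaged at least twice. Incubated 37 °C in humid chamber, read after 24 h.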

For assay [5], the system named is Candida albicans. Briefly: Antifungal activity against Candida albicans ATCC 26555 at 10 mg/disc after 48 hrs by disc-diffusion method. The assay is classed as functional. The procedure, abridged: as §1
Assay [6] relates to Escherichia coli. Kind of assay: Antibacterial activity against Escherichia coli ATCC 11775 after 24 hrs by microdilution technique. The assay is classed as functional. The gist of the method:
as §2

For assay [7], the system named is Escherichia coli. Briefly: Antibacterial activity against Escherichia coli ATCC 11775 at 10 mg/disc after 48 hrs by disc-diffusion method. The assay is classed as functional, DSM 30083 = JCM 1649. The gist of the method: as §1
In assay [8] the test system is Bacillus cereus. Briefly: Antibacterial activity against Bacillus cereus ATCC 14579 after 24 hrs by microdilution technique. The assay is classed as functional. The gist of the method: as §2
Assay [9] concerns Bacillus cereus. Kind of assay: Antibacterial activity against Bacillus cereus ATCC 14579 at 10 mg/disc after 48 hrs by disc-diffusion method. The assay is classed as functional. The gist of the method:
as §1

In assay [10] the test system is Staphylococcus aureus. Kind of assay: Antibacterial activity against Staphylococcus aureus ATCC 12600 after 24 hrs by microdilution technique. Format: functional. To be noted: ATCC 12600, 24 h. The gist of the method: as §2
Assay [11] relates to Staphylococcus aureus. Briefly: Antibacterial activity against Staphylococcus aureus ATCC 12600 at 10 mg/disc after 48 hrs by disc-diffusion method. Format: functional. The gist of the method: as §1
The subject of assay [12] is Aspergillus flavus. Kind of assay: Antifungal activity against Aspergillus flavus ATCC 11495 at 50 ug/ml after 48 hrs by disc-diffusion method. The assay is classed as functional. To be noted: ATCC 11495, 48 h, read-out: DIZ. The procedure, abridged:
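Disc diffusion per Bauer et al., following NCCLS conditions, on nutrient agar or Mueller-Hinton agar. Compounds were dissolved in sterile DMSO at 10 mg/mL stock, filtered at 0.2 µm and stored frozen at -15 °C. Test discs carried 10 mg/disc in DMSO, and fluconazole reference was 50 µg/mL. After 48 h incubation at 28 °C, inhibition zone diameter was read in mm.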

Assay [13] relates to Candida albicans. Briefly: Antifungal activity against Candida albicans ATCC 26555 at 50 ug/ml after 48 hrs by disc-diffusion method. The conditions noted are these: ATCC 26555, 48 h, read-out: DIZ. The assay is classed as functional.
Assay [14] relates to Escherichia coli. Briefly: Antibacterial activity against Escherichia coli ATCC 11775 at 10 mg/ml after 48 hrs by disc-diffusion method. The assay is classed as functional. The conditions noted are these: DSM 30083 = JCM 1649, 48 h, read-out: DIZ. The procedure, abridged: (§3)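 Disc-diffusion reference: penicillin at 10 mg/mL on nutrient agar/Mueller-Hinton agar per Bauer method; inhibition zone diameter (mm) read after 48 h at 28 °C.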

For assay [15], the system named is Bacillus cereus. Briefly: Antibacterial activity against Bacillus cereus ATCC 14579 at 10 mg/ml after 48 hrs by disc-diffusion method. The assay is classed as functional. To be noted: ATCC 14579, 48 h, read-out: DIZ. The gist of the method:
as §3

Assay [16] deals with Staphylococcus aureus. Briefly: Antibacterial activity against Staphylococcus aureus ATCC 12600 at 10 mg/ml after 48 hrs by disc-diffusion method. Format: functional. The conditions noted are these: ATCC 12600, 48 h, read-out: DIZ. The procedure, abridged: as §3

Consider `COc1cc(-c2[nH]c(=S)nc(NN)c2C#N)cc(OC)c1OC`, for which the Activity entry in [1] is “Dose-dependent effect”. In addition, in assay [1], the IC50 turned out to be 6.21 µg/mL (≈ 18.6 µM). Besides, the MIC result in assay [2] and in assay [4] was “inactive” throughout. For the same compound, the “diameter of the inhibition zone (DIZ)” value in assay [3] and in [5] was “inactive” throughout. In addition, the MIC is 32 µg/mL (≈ 96 µM) in assay [6] (DSM 30083 = JCM 1649, 24 h); 64 µg/mL (≈ 192 µM) in assay [8] (ATCC 14579, 24 h); 64 µg/mL (≈ 192 µM) in assay [10]. The figures for the “diameter of the inhibition zone (DIZ)” value in assay [7], in [9] and in assay [11] were 12 mm, 10 mm and 11 mm, respectively.
On to `COc1cc(-c2[nH]c(=S)n3c(=O)c(=O)[nH]nc3c2C#N)cc(OC)c1OC`, for which the Activity entry in assay [1] is “Dose-dependent effect”. Besides, the half-maximal inhibitory concentration (IC50) in assay [1] stood at 8.55 µg/mL (≈ 22.1 µM). Moreover, the MIC amounted to 16 µg/mL (≈ 41.3 µM) in assay [2] (ATCC 11495, 24 h) and 32 µg/mL (≈ 82.6 µM) in [10]. For the same compound, the “diameter of the inhibition zone (DIZ)” value in [3] is given as 17 mm; in assay [11], 14 mm. Also, the MIC entry in assay [4], in assay [6] (DSM 30083 = JCM 1649) and in assay [8] was “inactive” each time. Besides, the “diameter of the inhibition zone (DIZ)” value in assay [5], in assay [7] (DSM 30083 = JCM 1649) and in assay [9] was “inactive” in each case.
Regarding `N#Cc1c(-c2ccc(F)cc2)[nH]c(=S)n2c(=O)c(=O)[nH]nc12`, the Activity result in [1] is “Dose-dependent effect”. Moreover, in [1], the IC50 came out at 14.72 µg/mL (≈ 46.7 µM). Moreover, the MIC in assay [2] (ATCC 11495, 24 h) is 16 µg/mL (≈ 50.7 µM); in [10], 32 µg/mL (≈ 101 µM). Further, the “diameter of the inhibition zone (DIZ)” value came out at 18 mm in assay [3] and 14 mm in [11]. Moreover, the MIC result in assay [4], in assay [6] (DSM 30083 = JCM 1649) and in [8] was “inactive” throughout. The “diameter of the inhibition zone (DIZ)” value in [5], in assay [7] (DSM 30083 = JCM 1649) and in [9] was “inactive” in each case.
`COc1ccc(/C=N/Nc2nc(=S)[nH]c(-c3ccc(F)cc3)c2C#N)cc1`: the Activity entry in [1] was “Dose-dependent effect”. In addition, the IC50 in assay [1] came to 12.68 µg/mL (≈ 33.4 µM). For the same compound, the minimal inhibitory concentration (MIC) is 16 µg/mL (≈ 42.2 µM) in [2] (ATCC 11495, 24 h); 16 µg/mL (≈ 42.2 µM) in assay [4] (ATCC 26555, 24 h); 16 µg/mL (≈ 42.2 µM) in assay [6] (DSM 30083 = JCM 1649, 24 h); 16 µg/mL (≈ 42.2 µM) in assay [8] (ATCC 14579, 24 h); 16 µg/mL (≈ 42.2 µM) in assay [10]. Besides, the “diameter of the inhibition zone (DIZ)” value in assay [3] is reported as 18 mm; in [5], 18 mm; in [7], 19 mm; in [9], 21 mm; in assay [11], 23 mm.
For the compound `COc1cc(-c2[nH]c(=S)n3c(=O)[nH]nc3c2C#N)cc(OC)c1OC`, in [1], the Activity entry is “Dose-dependent effect”. In addition, in [1], the IC50 stood at 9.34 µg/mL (≈ 26 µM). The MIC entry in assay [2], in assay [4], in [6] (DSM 30083 = JCM 1649) and in assay [8] was “inactive” throughout. The “diameter of the inhibition zone (DIZ)” value in assay [3], in assay [5], in assay [7] (DSM 30083 = JCM 1649) and in assay [9] was “inactive” throughout. Further, the MIC in [10] is 64 µg/mL (≈ 178 µM). Also, in assay [11], the “diameter of the inhibition zone (DIZ)” value was determined as 10 mm.
On to `N#Cc1c(-c2ccc(F)cc2)[nH]c(=S)n2c(=O)[nH]nc12`, for which the Activity entry in [1] is “Dose-dependent effect”. Moreover, the IC50 in assay [1] stood at 19.62 µg/mL (≈ 68.3 µM). For the same compound, the MIC entry in [2], in assay [4], in assay [6] (DSM 30083 = JCM 1649) and in [8] was “inactive” throughout. Moreover, the “diameter of the inhibition zone (DIZ)” value in assay [3], in assay [5], in assay [7] (DSM 30083 = JCM 1649) and in assay [9] was “inactive” each time. The compound also yielded a minimal inhibitory concentration (MIC) in assay [10] of 32 µg/mL (≈ 111 µM). Besides, the “diameter of the inhibition zone (DIZ)” value in assay [11] came to 12 mm.
`N#Cc1c(N/N=C/c2ccccc2)nc(=S)[nH]c1-c1ccc(F)cc1`: in assay [1], the Activity result is “Dose-dependent effect”. Also, the IC50 in [1] amounted to 13.8 µg/mL (≈ 39.5 µM). In addition, the minimum inhibitory concentration (MIC) in assay [2] (ATCC 11495, 24 h) turned out to be 16 µg/mL (≈ 45.8 µM); in assay [4] (ATCC 26555, 24 h), 16 µg/mL (≈ 45.8 µM); in [6] (DSM 30083 = JCM 1649, 24 h), 16 µg/mL (≈ 45.8 µM); in assay [8] (ATCC 14579, 24 h), 16 µg/mL (≈ 45.8 µM); in assay [10], 16 µg/mL (≈ 45.8 µM). For the same compound, the “diameter of the inhibition zone (DIZ)” value amounted to 19 mm in assay [3]; 19 mm in assay [5]; 19 mm in assay [7]; 22 mm in assay [9]; 24 mm in assay [11].
With `N#Cc1c(NN)nc(=S)[nH]c1-c1ccc(F)cc1`, the Activity entry in assay [1] is “Dose-dependent effect”. Also, in assay [1], the IC50 was 15.24 µg/mL (≈ 58.3 µM). For the same compound, the MIC in assay [2] (ATCC 11495, 24 h) is 32 µg/mL (≈ 122 µM); in [6] (DSM 30083 = JCM 1649, 24 h), 32 µg/mL (≈ 122 µM); in assay [8] (ATCC 14579, 24 h), 64 µg/mL (≈ 245 µM); in assay [10] it was 16 µg/mL (≈ 61.2 µM). The “diameter of the inhibition zone (DIZ)” value came to 13 mm in assay [3], 14 mm in assay [7], 12 mm in assay [9] and 15 mm in [11]. Besides, in [4], the MIC entry is “inactive”. Further, the “diameter of the inhibition zone (DIZ)” value in assay [5] is “inactive”.
In the case of `OC(Cn1cncn1)(Cn1cncn1)c1ccc(F)cc1F` [FLUCONAZOLE], the zone of inhibition at 50 µg/mL in assay [12] amounted to 21 mm; in assay [13], 20 mm. In addition, the minimal inhibitory concentration (MIC) in assay [2] (ATCC 11495, 24 h) came out at 16 µg/mL (≈ 52.2 µM); in assay [4] (ATCC 26555, 24 h), 16 µg/mL (≈ 52.2 µM).
Turning to `CC1(C)S[C@@H]2[C@H](NC(=O)Cc3ccccc3)C(=O)N2[C@H]1C(=O)O` [PENICILLIN G], the zone of inhibition at 10000 µg/mL stood at 12 mm in [14], 13 mm in [15] and 16 mm in assay [16]. Further, the MIC in [8] (ATCC 14579, 24 h) was determined as 32 µg/mL (≈ 95.7 µM); in assay [10], 16 µg/mL (≈ 47.8 µM).

The record behind these values is ChEMBL document CHEMBL2434844, “Synthesis, antimicrobial, antioxidant activities of novel 6-aryl-5-cyano thiouracil derivatives” (Eur J Med Chem, 2013).
